Data on eleven molecules can be found in ChEMBL document CHEMBL1122320, “1H-2-benzopyran-1-one derivatives, microbial products with pharmacological activity. Relationship between structure and activity in 6-[[1(S)-(3(S),4- dihydro-8-hydroxy-1-oxo-1H-2-benzopyran-3-yl)-3-methylbutyl]-amino]-4(S), 5(S)-dihydroxy-6-oxo-3(S)-ammoniohexanoate” (J Med Chem, 1983).

The subject of series [1] is Rattus norvegicus. Briefly: Gastroprotective activity on stress-induced ulcers in male Wistar rats at 12.5 mg/kg upon intraperitoneal administration. The class given is functional. Put shortly: (§1)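 Rats (160-180 g) fasted 24 h, given test compound ip in physiological saline; saline-only controls. After 1 h, restrained in net cage and immersed to xiphisternum in 21 °C water bath for 6 h, then killed and stomachs opened along greater curvature. Hemorrhagic ulceration scored 0-3; % protection = 100 − (treated total rating/saline rating)×100. Five rats per dose.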

Series [2] deals with Rattus norvegicus. Briefly: Gastroprotective activity on stress-induced ulcers in male Wistar rats at 25 mg/kg upon intraperitoneal administration. The class given is functional. Put shortly: as §1
The subject of series [3] is Rattus norvegicus. The series is described as follows: Gastroprotective activity on stress-induced ulcers in male Wistar rats at 50 mg/kg upon intraperitoneal administration. The series is classed as functional. Put shortly: as §1
Series [4] concerns Rattus norvegicus. The series is described as follows: Gastroprotective activity on stress-induced ulcers in male Wistar rats at 6.25 mg/kg upon intraperitoneal administration. The series is classed as functional. Put shortly: as §1
Series [5] in a line: Lethal dose in mice upon intraperitoneal administration;Value ranges from(131.6-243.4). The series is classed as toxicity, organism-based. Particulars: mouse, in vivo, ip.
Series [6] in a line: Lethal dose in mice upon intraperitoneal administration;Value ranges from(5-9.8). The series is classed as toxicity, organism-based. The following applies: mouse, in vivo, ip.
The test system of series [7] is Rattus norvegicus. Briefly: Gastroprotective activity on stress-induced ulcers in male Wistar rats at 6.25 mg/kg upon intraperitoneal administration;the minimum effective dose = 125 ug/kg (protection 66%). The series is classed as functional. Put shortly:
(§2)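 Male Wistar rats (160-180 g), food-deprived 24 h, given compound ip in physiological saline; saline-only controls. After 1 h, restrained in net cage and immersed to xiphisternum in 21 °C water for 6 h. Stomachs removed and opened along greater curvature, hemorrhagic ulceration scored 0-3. % protection = 100 − (treated total rating / saline rating)×100. Five rats per dose.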

Series [8] deals with Rattus norvegicus. Briefly: Gastroprotective activity on stress-induced ulcers in male Wistar rats at the specified ip dose of 12.5 mg/kg. The following applies: route intraperitoneal. The class given is functional. Put shortly: as §2

SMILES strings stand for the structures.

Turning to `NC(CC(=O)O)C(O)C(O)C(=O)[O-].[Na+]` (centres undefined), the Protection in the series on Rattus norvegicus [1] came to 0%; with Rattus norvegicus [2], 23%; with Rattus norvegicus [3], 43%.

Turning to `CC(=O)NC1CC(=O)OC1C(OC(C)=O)C(=O)NC(CC(C)C)C1Cc2cccc(OC(C)=O)c2C(=O)O1` (centres undefined), the Protection with Rattus norvegicus [1] stood at 0%; with Rattus norvegicus [2] it was 0%; in the series on Rattus norvegicus [3], 16%.

`CC(=O)NC1CC(=O)OC1C(OC(C)=O)C(=O)NC(CC(C)C)C1Cc2cccc(O)c2C(=O)O1` (centres undefined): the Protection in the series on Rattus norvegicus [1] is reported as 0%; in the series on Rattus norvegicus [2] it was 16%; in the series on Rattus norvegicus [3] it was 16%.

`CC(C)CC(NC(=O)C(O)C(O)C(N)CC(=O)O)C(O)Cc1cccc(O)c1C(=O)[O-].[Na+]` (centres undefined): the Protection with Rattus norvegicus [1] is listed as 16%; in the series with Rattus norvegicus [2], 50%; in the series on Rattus norvegicus [3], 50%.

Regarding `COc1cccc2c1C(=O)OC(C(CC(C)C)NC(=O)C(O)C(O)C(N)CC(=O)O)C2` (centres undefined), the Protection stood at 66% in the series with Rattus norvegicus [1], 83% in the series on Rattus norvegicus [2], 83% in the series on Rattus norvegicus [3] and 50% with Rattus norvegicus [4].

As to `CC(=O)NC1CC(=O)OC1C(O)C(=O)NC(CC(C)C)C1Cc2cccc(O)c2C(=O)O1` (centres undefined), the values for the Protection in the series on Rattus norvegicus [1], in the series on Rattus norvegicus [2] and in the series with Rattus norvegicus [3] were 16%, 33% and 66%, respectively.

`CC(C)C[C@H](NC(=O)[C@@H](O)[C@@H](O)[C@@H](N)CC(=O)O)[C@@H]1Cc2cccc(O)c2C(=O)O1`: the LD50 in series [5] came to 179 mg/kg. Besides, the Protection in the series on Rattus norvegicus [1] came out at 76%; in the series on Rattus norvegicus [2] it was 100%; with Rattus norvegicus [3] it was 100%; in the series on Rattus norvegicus [4] it was 56%.

Turning to `CC(C)CC(NC(=O)C(O)C1OC(=O)CC1N)C1Cc2cccc(O)c2C(=O)O1` (centres undefined), the Protection in the series with Rattus norvegicus [1] is recorded as 76%; with Rattus norvegicus [2], 76%; with Rattus norvegicus [3], 83%; with Rattus norvegicus [4] it was 17%.

With `CC(C)CC(NC(=O)C(O)C1C=CC(=O)O1)C1Cc2cccc(O)c2C(=O)O1` (centres undefined), the Protection in the series with Rattus norvegicus [1] turned out to be 0%; in the series with Rattus norvegicus [2], 16%; in the series on Rattus norvegicus [3], 33%.

Turning to `CC(C)CC(N)C1Cc2cccc(O)c2C(=O)O1.Cl` (centres undefined), the Protection was found to be 16% with Rattus norvegicus [1], 33% in the series on Rattus norvegicus [2] and 33% in the series on Rattus norvegicus [3].

Turning to `CC(C)CC(NC(=O)C(O)C(O)C(N)CC(N)=O)C1Cc2cccc(O)c2C(=O)O1.Cl` (centres undefined), the LD50 in series [6] worked out at 7 mg/kg. In addition, the Protection with Rattus norvegicus [2], with Rattus norvegicus [3], with Rattus norvegicus [7] and in the series on Rattus norvegicus [8] was 100% throughout.

Broadly, the LD50 is the dose at which mortality reaches 50%. A higher LD50 goes with a less toxic substance.
